What was measured:
[1] = molecular target: recombinant SPHK1 (Homo sapiens, UniProt Q9NYA1); test: In vitro SphK activity assay with recombinant SPHK1; type: biochemical; conditions: recombinant protein, Fig. 2B
[2] = molecular target: T1, recombinant SPHK2 (Homo sapiens, UniProt Q9NRA0); test: In vitro SphK activity assay with recombinant SPHK2; type: biochemical; conditions: Fig. 2B
T1 sequence (Q9NRA0 1-654): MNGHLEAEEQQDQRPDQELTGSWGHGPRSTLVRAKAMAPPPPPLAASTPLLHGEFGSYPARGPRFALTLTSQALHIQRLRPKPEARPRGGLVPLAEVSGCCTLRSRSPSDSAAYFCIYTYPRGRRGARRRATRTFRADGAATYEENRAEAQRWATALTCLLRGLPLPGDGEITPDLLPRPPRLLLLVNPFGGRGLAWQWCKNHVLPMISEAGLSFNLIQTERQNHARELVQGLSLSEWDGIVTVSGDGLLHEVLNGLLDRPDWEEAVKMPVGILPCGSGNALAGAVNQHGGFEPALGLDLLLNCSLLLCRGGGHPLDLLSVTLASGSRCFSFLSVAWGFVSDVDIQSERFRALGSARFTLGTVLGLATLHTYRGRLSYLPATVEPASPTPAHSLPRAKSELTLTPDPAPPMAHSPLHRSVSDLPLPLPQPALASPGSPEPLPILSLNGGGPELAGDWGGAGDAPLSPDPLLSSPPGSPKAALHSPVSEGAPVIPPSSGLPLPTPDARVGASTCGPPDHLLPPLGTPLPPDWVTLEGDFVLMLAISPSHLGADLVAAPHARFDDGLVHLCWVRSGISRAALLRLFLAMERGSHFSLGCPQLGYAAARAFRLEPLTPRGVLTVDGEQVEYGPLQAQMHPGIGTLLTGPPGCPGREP

[3] = system: UACC 903 cells; test: Cellular S-1-P and ceramide content by LC-MS-MS, UACC 903; type: cell-based, human; conditions: UACC 903, 2.5 and 5.0 μM, 48 hours
Outline: (§1)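 UACC 903 or 1205 Lu cells (2.0×10^6, triplicate dishes) in DMEM/10% FBS; after 24 h, PBS-washed and treated 48 h with 2.5 or 5.0 μM test compound or DMSO. Floating cells pelleted at 500 x g, 5 min, 4 °C, PBS-washed and pooled with scraped adherent cells. Extracts assayed by LC-MS-MS for sphingosine, S-1-P and ceramides.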

[4] = system: UACC 903 xenografted melanoma tumors; test: Xenografted UACC 903 melanoma tumor growth; type: in vivo, nude mice; conditions: UACC 903 xenograft, 100 mg/kg i.p. Mon/Wed/Fri, day 22
Outline: (§2)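 Female nude mice, 4-6 weeks old, injected s.c. above both rib cages with 5×10^6 UACC 903 or 2.5×10^6 1205 Lu cells in 0.2 ml DMEM/10% FBS. On day 6, randomized (n=5, 10 tumors per group). Dosed i.p. at 100 mg/kg in 50 μl DMSO (or DMSO alone) Mon/Wed/Fri for 3 weeks. Tumor dimensions by calipers; body weight monitored.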

[5] = Body weight during i.p. treatment; type: in vivo, nude mice; conditions: 100 mg/kg
[6] = system: A375M melanoma cells; test: MTS cell viability, A375M; type: cell-based, human; conditions: value of the text (Fig. 3A, 72 hours)
Outline: (§3)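 5×10^3 cells/well in DMEM/10% FBS, pre-grown 36 h (melanoma lines) or 72 h (FF2441 fibroblasts, FOM melanocytes). Then exposed to test compound (0.5–100 μM) or DMSO for 24, 48 or 72 h. Viability by MTS relative to vehicle-treated cells; IC50 fitted per line. Melanoma values also averaged across the six melanoma lines.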

[7] = system: UACC 903 melanoma cells; test: MTS cell viability, UACC 903; type: cell-based, human
Outline: as §3

[8] = system: 1205 Lu melanoma cells; test: MTS cell viability, 1205 Lu; type: cell-based, human; conditions: value of the text (Fig. 3A, 72 hours)
Outline: as §3

[9] = system: melanoma cells; test: MTS cell viability, average/range over the melanoma cell lines; type: cell-based, human
Outline: as §3

[10] = system: 1205 Lu cells; test: Cellular S-1-P and ceramide content by LC-MS-MS, 1205 Lu; type: cell-based, human; conditions: 48 hours
Outline: as §1

[11] = system: 1205 Lu xenografted melanoma tumors; test: Xenografted 1205 Lu melanoma tumor growth; type: in vivo, nude mice; conditions: 1205 Lu xenograft, 100 mg/kg i.p. Mon/Wed/Fri, day 21
Outline: as §2

[12] = system: UACC 903 cells; test: Cell cycle analysis; type: cell-based, human; conditions: 72 h
Outline: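 1.5×10^6 UACC 903 cells grown in 100-mm dishes, then treated 72 h with 1, 2.5 or 5.0 μM test compound or DMSO. Floating plus adherent cells collected by trypsinization and stained 30 min at 4 °C (propidium iodide 100 μg/ml, RNase A 20 μg/ml, Triton X-100 3 μg/mL in 0.1% sodium citrate). Phase distribution by FACScan.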

[13] = system: CYCLIN D1 in UACC 903 cells; test: Western blot of CYCLIN D1; type: cell-based, human; conditions: 72 h; for Decrease in CYCLIN D1 expression: compared to DMSO
Outline: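 UACC 903 cells treated 72 h with test compound or DMSO and lysed in HEPES pH 7.5 buffer with protease/phosphatase inhibitors. Lysates cleared at 10,000 x g, 10 min, 4 °C; 30 μg protein per lane. Blotted to PVDF and detected by ECL. Band intensity densitometry given as percent change versus DMSO-treated cells.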

[14] = system: A375M cells; test: Caspase-3/7 activity; type: cell-based, human; conditions: 72 hours, tested 1, 2.5, 5.0 μM
Outline: (§4)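 UACC 903, A375M or 1205 Lu cells (5×10^3/well, 96-well) exposed 72 h to test compound or DMSO. Caspase-3/7 substrate Z-DEVD-R110 (Apo-ONE kit) added 4 h before the end of treatment. Read-out is fold increase in caspase-3/7 activity over DMSO-treated cells. At least 3 independent experiments, SEM.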

[15] = system: UACC 903 cells; test: Caspase-3/7 activity; type: cell-based, human; conditions: UACC 903, 72 hours, tested 1, 2.5, 5.0 μM
Outline: as §4

[16] = system: 1205 Lu cells; test: Caspase-3/7 activity; type: cell-based, human; conditions: 72 hours, tested 1, 2.5, 5.0 μM
Outline: as §4

[17] = UACC 903, 2.5 μM, compared to DMSO

recombinant SPHK1, sequence (Q9NYA1 whole entry): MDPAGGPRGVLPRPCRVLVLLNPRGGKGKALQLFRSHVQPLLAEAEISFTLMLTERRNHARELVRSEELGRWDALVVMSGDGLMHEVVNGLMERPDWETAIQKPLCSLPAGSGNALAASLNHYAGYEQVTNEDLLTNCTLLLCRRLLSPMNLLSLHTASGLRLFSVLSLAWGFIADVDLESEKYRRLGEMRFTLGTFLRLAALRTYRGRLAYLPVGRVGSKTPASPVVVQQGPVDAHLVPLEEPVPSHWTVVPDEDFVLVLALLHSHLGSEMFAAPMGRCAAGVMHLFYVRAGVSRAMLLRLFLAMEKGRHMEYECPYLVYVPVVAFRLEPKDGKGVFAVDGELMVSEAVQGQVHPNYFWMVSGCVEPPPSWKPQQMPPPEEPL

In the case of Oc1ccc(Nc2nc(-c3ccc(Cl)cc3)cs2)cc1 [SKI-II, 2-(p-hydroxyanilino)-4-(p-chlorophenyl) thiazole], the “Inhibition of SPHK1 activity” value [1] is reported as “effective at inhibiting”, the “Inhibition of SPHK2 activity” value ([2]; recombinant protein) is reported as “effective at inhibiting” and the “Selectivity SPHK1 versus SPHK2” value ([2]; recombinant proteins) is reported as “slightly enhanced selectivity to SPHK2”. For the same compound, the “Effect on cellular S-1-P” value [3] was “did not effect”, the “Effect on cellular ceramide levels” value [3] was “did not effect” and the “Difference in tumor volume between vehicle control and treatment group” value (“Difference” for short) [4] was “no effect on tumor growth”. The Body weight change [5] was “No weight changes”.
For O=C(N/N=C/c1c(O)ccc2ccccc12)c1cc(-c2ccc3ccccc3c2)n[nH]1 [SKI-I], the IC50 [6] was 1.3 ± 0.27 µM, the “Reduction of cell viability” value ([7]; UACC 903, 5 μM, 72 hours) was 50% and the IC50 ([7]; UACC 903, value of the text (Fig. 3A, 72 hours)) was 5.72 ± 0.35 µM. For the same compound, the IC50 [8] was 4.89 ± 0.63 µM, the “Fold more effective than SKI-II (average IC50 values)” value ([9]; SKI-I compared to SKI-II) was ~ 10 fold and the IC50 ([9]; read-out: Average IC50 for melanoma cells, 24 h treatment) was 20.6 µM. The “Effect on cellular ceramide levels” value [3] was “induced”, the “Effect on cellular S-1-P” value [10] was “no significant change” and the “Effect on cellular ceramide levels” value [10] was “increased”. The “Difference” value [4] was ~ 40%, the “Difference” value [11] was ~ 26% and the “Fold decrease of the G0/G1 cell population” value [12, 17] was 2.4 fold. For the same compound, the “Fold increase of the G2/M population” value [12, 17] was 2.5 fold, the G2/M cell population ([12]; UACC 903, 5 μM) was “below detectable levels” and the “Decrease in CYCLIN D1 expression” value ([13]; UACC 903, 1 μM) was 86.1%. For the same compound, the “Decrease in CYCLIN D1 expression” value ([13]; UACC 903, 2.5 μM) was 97.1%, the “CYCLIN D1 levels” value ([13]; UACC 903, 5 μM) was “almost undetectable” and the “Concentration of maximal caspase-3/7 activity” value (shortened to “Concentration”) [14] was 2.5 µM. The “Concentration” value [15] was 5 µM, the “Concentration” value [16] was 5 µM and the Body weight change [5] was “No weight changes”.
